Measured values from ChEMBL document CHEMBL4513216, “Probing the Open Global Health Chemical Diversity Library for Multistage-Active Starting Points for Next-Generation Antimalarials” (ACS Infect Dis, 2020).

Assay: Toxicity liver stage against HepG2, at 10uM
Assay type: cell-based
Set-up: test concentration 10 uM, cell line HepG2-A16-CD81EGFP
Conditions: human, HepG2-A16-CD81EGFP cells; read-out: INHIBITION
Procedure, shortened: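 Uninfected HepG2-A16-CD81EGFP cells, 3 × 10^3 per well, 1536-well, plated on prespotted compound at 10 μM final, parasite-free screening media added to match infected plates; puromycin 10 μM positive, DMSO 0.5% negative; run in parallel with 48 h PbLuc assay at 37 °C, 5% CO2; viability by CellTiter-Glo luminescence, normalized to controls.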

| Structure (SMILES) | cytotoxicity at 10 µM [%] |
| --- | --- |
| CS(=O)(=O)c1ccc(-c2c[nH]c([C@@H]3COCCN3)n2)cc1 | 5.29 |
| COCC(=O)Nc1ccc(-c2noc([C@@H]3CCCN3C)n2)cn1 | 6.65 |
| O=C(Nc1ccc2c(c1)OCCO2)N1CCCC1c1ccco1 (stereo unspecified) | 8.2 |
| Cc1ccccc1OCC(=O)N1CC[C@]2(C[C@@H](OCC3CC3)CO2)C1 | 3.1 |
| O=C(c1cccnc1)N1CCCC1c1cc[nH]n1 (stereo unspecified) | -26.5 |
| O=C(CCn1c(C(F)F)cc2cccnc21)NC1CCCC1 | -40.5 |
| Cn1nccc1C(=O)N1Cc2cc(Cl)ccc2OC2(CCOCC2)C1 | 19.7 |
| O=C(Cc1ccsc1)N1CCC(c2noc(-c3ccncc3)n2)CC1 | -22.1 |
| NC(=O)CN1CCCC(CCCc2ccccn2)(C(N)=O)C1 (stereo unspecified) | -23.5 |
| O=C(Cc1ccsc1)N1CCC(c2n[nH]c3nccnc23)CC1 | -10.6 |
| CCc1noc(C(C)N2CCc3c(ncn3C3CC3)C2)n1 (stereo unspecified) | 4.36 |
| CCn1cc(S(=O)(=O)NCc2ccnc(-n3ccnc3)c2)cn1 | -1.78 |
| Cc1ccc(C(=O)Nc2ccn(CCC(N)=O)n2)cc1 | 2.42 |
| N#Cc1cccc(CN2C(=O)c3ccccc3CS2(=O)=O)c1 | -2.14 |
| CN(C)CCn1ccc2ccc(NC(=O)c3ccncc3F)cc21 | -1.53 |
| CCc1nnc2ccc(NCC3(O)CCOCC3)nn12 | -0.439 |
| OCc1ccncc1NCc1cnc(-c2ccccn2)s1 | -17.4 |
| CC(Cn1cccn1)NC(=O)N(C)Cc1ccsc1 (stereo unspecified) | -3.81 |
| CNC(=O)NC(=O)CN(Cc1ccc(C#N)cc1)Cc1cccc(F)c1 | 5.51 |
| CCC(CO)N(Cc1ccco1)C(=O)c1ccccc1SC (stereo unspecified) | 6.41 |
| CCC1(O)CCCN(c2nc(-c3ccccn3)nc3c2c(C)nn3C)C1 (stereo unspecified) | 3.11 |
| CCc1ccccc1CN1CCC(N2CCCC2=O)CC1 | -2.53 |
| CN(Cc1ccc2c(c1)OCO2)C(=O)c1ccc(C2CCCO2)s1 (stereo unspecified) | 5.6 |

| Structure (SMILES) | cytotoxicity at 10 µM [%] |
| --- | --- |
| O=C(c1cscn1)N1CCC(Cn2cc(-c3ccsc3)nn2)CC1 | 0.259 |
| CN(C(=O)c1ccc2c(c1)nc(N1CC[C@H](O)C1)n2C)C1CCSCC1 | -13 |
| CC(C)N(C)CC(=O)N1CCCC(c2ccc(C(=O)O)cc2)C1 (stereo unspecified) | -6.09 |
| CSc1cccc(CN(C)C(=O)C2CC(=O)N(CCN(C)C)C2)c1 (stereo unspecified) | -16.5 |
| COc1ccc(S(=O)(=O)NC(=O)COC2CCCC2)cc1 | -2.55 |
| Cc1nc(C)n(CC2CCCN(Cc3ncc(C(C)(C)C)o3)C2)n1 (stereo unspecified) | -5.95 |
| CC(C)c1nccc(N2CCN(CC(=O)N3CCOCC3)CC2)n1 | -8.68 |
| CCN(CC1CCOC1)C(=O)c1ccccc1S(=O)(=O)CC (stereo unspecified) | -2.15 |
| Cc1ccc(F)cc1NS(=O)(=O)c1cc2c(c(C(=O)O)c1)OCCO2 | -3.88 |
| COCCc1noc(CN2CCCC(Cn3cncn3)C2)n1 (stereo unspecified) | -2.55 |
| O=C(c1cccc2c1OCCO2)N1CCCC(n2cccn2)C1 (stereo unspecified) | -3.73 |
| Cc1ncsc1C(=O)N1CCCC1c1c(C)nn(C)c1Cl (stereo unspecified) | -1.9 |
| N#Cc1cc(NS(=O)(=O)c2cc(C(=O)O)cc(Cl)c2Cl)ccc1F | -1.37 |
| Cc1nn(C)c(C)c1C1COCCN1C(=O)c1n[nH]c2ccccc12 (stereo unspecified) | -8.72 |
| c1ccc(CNC2CCc3ncnn3C2)nc1 (stereo unspecified) | -6.69 |
| Cc1ncc(CNC(=O)N(C)C2CCN(c3ccccc3)C2=O)s1 (stereo unspecified) | -14.7 |
| CN(C)c1ncccc1CNC(=O)N1CCCC1c1ccsc1 (stereo unspecified) | -6.33 |
| O=C(c1cc(C2CCCCN2CCO)n[nH]1)N1CCOCC1 (stereo unspecified) | -24.5 |
| Cc1nc(CN2CCC3(CCCN(Cc4cnn(C)c4)C3)C2=O)cs1 (stereo unspecified) | -5.74 |
| COCC1c2c(cnn2CC2CC2)CCN1Cc1cccs1 (stereo unspecified) | -6.61 |
| Cc1cc(CN2CCC3(CC2)CC(Nc2ncccn2)CO3)nn1C (stereo unspecified) | -1.84 |
| c1cnc(NCc2noc3c2CN(CCN2CCCC2)CC3)nc1 | -7.36 |
| COC(=O)Cn1c(=O)[nH]c2cn(-c3ccc(C)cc3)c(=O)n21 | 0.413 |
